Laboratory results as given in ChEMBL document CHEMBL1150309, “Design, synthesis, and biological evaluation of thiophene analogues of chalcones” (Bioorg Med Chem, 2008).

system: HeLa; experiment: Antiproliferative activity against human HeLa cells after 2 days; format: functional, cell-based; conditions: 48 h
Summary of the method: (§1)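 Cells suspended at 300,000–500,000 cells/mL of culture medium and mixed 1:1 with dilutions of compound. Incubated 2 days at 37 °C, then cell number counted with a Coulter counter. IC50 is the concentration giving 50% inhibition of proliferation. Values are means from dose–response curves of at least three independent experiments.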

| SMILES | IC50 [nM] |
| --- | --- |
| COc1cc(C(=O)/C=C/c2ccc(F)cc2)cc(OC)c1OC | > 10000 |
| COc1cc(C(=O)c2ccc(-c3cccc(F)c3)s2)cc(OC)c1OC | 1700 |
| COc1cc(C(=O)c2ccc(-c3ccsc3)s2)cc(OC)c1OC | 1100 |
| COc1ccc(-c2ccc(C(=O)c3cc(OC)c(OC)c(OC)c3)s2)cc1 | 1000 |
| COc1cc(C(=O)c2ccc(-c3cccc([N+](=O)[O-])c3)s2)cc(OC)c1OC | 1400 |
| COc1ccccc1/C=C/C(=O)c1cc(OC)c(OC)c(OC)c1 | 1400 |
| COc1cccc(/C=C/C(=O)c2cc(OC)c(OC)c(OC)c2)c1 | 3700 |
| COc1ccc(/C=C/C(=O)c2cc(OC)c(OC)c(OC)c2)cc1OC | 2000 |
| COc1cc(C(=O)c2ccc(-c3ccccc3Cl)s2)cc(OC)c1OC | 1600 |
| COc1cc(C(=O)c2ccc(-c3ccc([N+](=O)[O-])cc3)s2)cc(OC)c1OC | > 10000 |
| COc1cc(C(=O)c2ccc(-c3ccc(Cl)cc3)s2)cc(OC)c1OC | 1500 |
| COc1cccc(-c2ccc(C(=O)c3cc(OC)c(OC)c(OC)c3)s2)c1 | 1400 |

system: FM3A; experiment: Antiproliferative activity against mouse FM3A cells after 2 days; format: functional, cell-based; conditions: 48 h; summary of the method: as §1

| SMILES | IC50 [nM] |
| --- | --- |
| COc1cc(C(=O)/C=C/c2ccc(F)cc2)cc(OC)c1OC | > 10000 |
| COc1cc(C(=O)c2ccc(-c3cccc(F)c3)s2)cc(OC)c1OC | 5600 |
| COc1cc(C(=O)c2ccc(-c3ccsc3)s2)cc(OC)c1OC | 1800 |
| COc1ccc(-c2ccc(C(=O)c3cc(OC)c(OC)c(OC)c3)s2)cc1 | 2400 |
| COc1cc(C(=O)c2ccc(-c3cccc([N+](=O)[O-])c3)s2)cc(OC)c1OC | 2400 |
| COc1ccccc1/C=C/C(=O)c1cc(OC)c(OC)c(OC)c1 | 7900 |
| COc1cccc(/C=C/C(=O)c2cc(OC)c(OC)c(OC)c2)c1 | 11000 |
| COc1ccc(/C=C/C(=O)c2cc(OC)c(OC)c(OC)c2)cc1OC | 10000 |
| COc1cc(C(=O)c2ccc(-c3ccccc3Cl)s2)cc(OC)c1OC | 1700 |
| COc1cc(C(=O)c2ccc(-c3ccc([N+](=O)[O-])cc3)s2)cc(OC)c1OC | > 10000 |
| COc1cc(C(=O)c2ccc(-c3ccc(Cl)cc3)s2)cc(OC)c1OC | 4600 |
| COc1cccc(-c2ccc(C(=O)c3cc(OC)c(OC)c(OC)c3)s2)c1 | 2400 |

system: L1210; experiment: Antiproliferative activity against mouse L1210 cells after 2 days; format: functional, cell-based; conditions: L1210, 48 h; summary of the method: as §1

| SMILES | IC50 [nM] |
| --- | --- |
| COc1cc(C(=O)/C=C/c2ccc(F)cc2)cc(OC)c1OC | > 10000 |
| COc1cc(C(=O)c2ccc(-c3cccc(F)c3)s2)cc(OC)c1OC | 2400 |
| COc1cc(C(=O)c2ccc(-c3ccsc3)s2)cc(OC)c1OC | 1300 |
| COc1ccc(-c2ccc(C(=O)c3cc(OC)c(OC)c(OC)c3)s2)cc1 | 2300 |
| COc1cc(C(=O)c2ccc(-c3cccc([N+](=O)[O-])c3)s2)cc(OC)c1OC | 2100 |
| COc1ccccc1/C=C/C(=O)c1cc(OC)c(OC)c(OC)c1 | 2100 |
| COc1cccc(/C=C/C(=O)c2cc(OC)c(OC)c(OC)c2)c1 | 4300 |
| COc1ccc(/C=C/C(=O)c2cc(OC)c(OC)c(OC)c2)cc1OC | 8100 |
| COc1cc(C(=O)c2ccc(-c3ccccc3Cl)s2)cc(OC)c1OC | 750 |
| COc1cc(C(=O)c2ccc(-c3ccc([N+](=O)[O-])cc3)s2)cc(OC)c1OC | > 10000 |
| COc1cc(C(=O)c2ccc(-c3ccc(Cl)cc3)s2)cc(OC)c1OC | 2200 |
| COc1cccc(-c2ccc(C(=O)c3cc(OC)c(OC)c(OC)c3)s2)c1 | 2500 |

system: CCRF-CEM; experiment: Antiproliferative activity against human CEM cells after 2 days; format: functional, cell-based; conditions: 48 h; summary of the method: as §1

| SMILES | IC50 [nM] |
| --- | --- |
| COc1cc(C(=O)/C=C/c2ccc(F)cc2)cc(OC)c1OC | > 10000 |
| COc1cc(C(=O)c2ccc(-c3cccc(F)c3)s2)cc(OC)c1OC | 2100 |
| COc1cc(C(=O)c2ccc(-c3ccsc3)s2)cc(OC)c1OC | 1300 |
| COc1ccc(-c2ccc(C(=O)c3cc(OC)c(OC)c(OC)c3)s2)cc1 | 2200 |
| COc1cc(C(=O)c2ccc(-c3cccc([N+](=O)[O-])c3)s2)cc(OC)c1OC | 1800 |
| COc1ccccc1/C=C/C(=O)c1cc(OC)c(OC)c(OC)c1 | 1800 |
| COc1cccc(/C=C/C(=O)c2cc(OC)c(OC)c(OC)c2)c1 | 2200 |
| COc1ccc(/C=C/C(=O)c2cc(OC)c(OC)c(OC)c2)cc1OC | 1900 |
| COc1cc(C(=O)c2ccc(-c3ccccc3Cl)s2)cc(OC)c1OC | 490 |
| COc1cc(C(=O)c2ccc(-c3ccc([N+](=O)[O-])cc3)s2)cc(OC)c1OC | > 10000 |
| COc1cc(C(=O)c2ccc(-c3ccc(Cl)cc3)s2)cc(OC)c1OC | 2300 |
| COc1cccc(-c2ccc(C(=O)c3cc(OC)c(OC)c(OC)c3)s2)c1 | 2000 |

system: MOLT-4; experiment: Antiproliferative activity against human MOLT4 cells after 2 days; format: functional, cell-based; conditions: MOLT-4, 48 h; summary of the method: as §1

| SMILES | IC50 [nM] |
| --- | --- |
| COc1cc(C(=O)/C=C/c2ccc(F)cc2)cc(OC)c1OC | > 10000 |
| COc1cc(C(=O)c2ccc(-c3cccc(F)c3)s2)cc(OC)c1OC | 1200 |
| COc1cc(C(=O)c2ccc(-c3ccsc3)s2)cc(OC)c1OC | 370 |
| COc1ccc(-c2ccc(C(=O)c3cc(OC)c(OC)c(OC)c3)s2)cc1 | 460 |
| COc1cc(C(=O)c2ccc(-c3cccc([N+](=O)[O-])c3)s2)cc(OC)c1OC | 1700 |
| COc1ccccc1/C=C/C(=O)c1cc(OC)c(OC)c(OC)c1 | 1900 |
| COc1cccc(/C=C/C(=O)c2cc(OC)c(OC)c(OC)c2)c1 | 3100 |
| COc1ccc(/C=C/C(=O)c2cc(OC)c(OC)c(OC)c2)cc1OC | 3100 |
| COc1cc(C(=O)c2ccc(-c3ccccc3Cl)s2)cc(OC)c1OC | 1000 |
| COc1cc(C(=O)c2ccc(-c3ccc([N+](=O)[O-])cc3)s2)cc(OC)c1OC | > 10000 |
| COc1cc(C(=O)c2ccc(-c3ccc(Cl)cc3)s2)cc(OC)c1OC | 1300 |
| COc1cccc(-c2ccc(C(=O)c3cc(OC)c(OC)c(OC)c3)s2)c1 | 1800 |
